Screening data: PubChem, Broad Institute
Most compounds without a hit are left out; they make up all but 5.8% or so of the library.
GASC1 inh: inhibitors of GASC-1 (KDM4C) histone demethylase, primary screen, biochemical, single concentration HTS | GST-KDM4C 2-372, H3K9me3 peptide, LANCE TR-FRET | 96,000 tested, 0.15% active | inhibition, % at 12.5 µM;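 active = mean replicate inhibition above about 25%, with at least 55% of replicates also reaching it, limit read from the data, passing the limit was not always enough; inconclusive = only one of those two conditions met; inactive = neither condition met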
Target sequence (Q9H3R0 2-372 limits assumed): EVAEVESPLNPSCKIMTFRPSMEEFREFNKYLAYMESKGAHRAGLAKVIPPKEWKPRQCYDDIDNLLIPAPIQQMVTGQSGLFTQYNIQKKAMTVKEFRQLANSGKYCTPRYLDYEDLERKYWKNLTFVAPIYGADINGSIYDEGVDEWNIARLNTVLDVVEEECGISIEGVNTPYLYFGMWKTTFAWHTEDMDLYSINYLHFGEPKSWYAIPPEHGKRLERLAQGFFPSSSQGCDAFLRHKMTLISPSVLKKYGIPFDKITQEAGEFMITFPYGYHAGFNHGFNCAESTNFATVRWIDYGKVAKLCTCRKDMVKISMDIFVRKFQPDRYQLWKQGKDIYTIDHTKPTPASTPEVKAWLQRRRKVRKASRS
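Test system – GST-tagged GASC-1 (JMJD2C) catalytic fragment, aa 2-372 · Medium – HEPES buffer, pH 7.5, plus ascorbate · Reagent – H3K9me3 peptide with Fe(II)/2OG · Compound – one test concentration per compound · Timing – 30 min reaction, 60 min detection, RT · Technique – TR-FRET with Eu antibody and ULight streptavidin, EDTA stop · Read-out basis – inhibition from TR-FRET ratio decrease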
IDH1 mut inh: inhibitors of IDH1 R132H reductase, primary screen, biochemical, plate reader, single point. Isocitrate dehydrogenase [NADP] cytoplasmic (Homo sapiens), O75874. diaphorase/resazurin fluorescence, 60 min. inhibition, % at 10 µM. 70,000 tested, 0.18% active. AID 624101, 2012; in the data active = inhibition above about 34%; inconclusive = no clear call, values can overlap the other calls; inactive = below about 11%;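 also: 0% = DMSO and 100% = no enzyme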
T cruzi growth-1: T. cruzi intracellular proliferation inhibitors, primary screen, cell-based, beta-gal Tulahuen parasites, NIH3T3 host, luminescence. inhibition, % at 8.34 µM. 77,000 tested, 5.9% active. T. cruzi beta-gal in NIH3T3, GalScreen luminescence, 90 h;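 active = mean inhibition above about 93%, with at least 55% of replicates each passing it, limit read from the data, passing the limit was not always enough; inconclusive = only one of those two conditions holds; inactive = neither condition holds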
Pf Dd2 growth: P. falciparum Dd2 growth inhibitors, primary screen, SYBR Green fluorescence, single dose replicates; 94,000 tested, 2.3% active; AID 1159554, 2015; 72 h; active compounds read low; activity change, % at 10 µM; in the data active = activity change below about -80%; inconclusive = no clear call, values can overlap the other calls
T cruzi growth-2: T. cruzi intracellular proliferation inhibitors, confirmation, cell-based, NIH3T3 host, beta-gal parasite, luminescence, cherry-pick; shares compounds with T cruzi growth-1; T. cruzi beta-gal in NIH3T3, GalScreen luminescence, 90 h; inhibition, % at 8.35 µM; 5,600 tested, 72% active;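 active = mean replicate inhibition above about 95% and at least 55% of replicates individually reaching it, limit read from the data; inconclusive = only one of the two criteria is met; inactive = neither criterion is met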
T cruzi growth-3: inhibitors of intracellular T. cruzi replication, confirmation, NIH3T3 host cells, beta-gal parasites, cherry-pick, set 2; shares compounds with T cruzi growth-1; 5,600 tested, 21% active; T. cruzi beta-gal in NIH3T3, GalScreen luminescence, 90 h; inhibition, % at 2.09 µM;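 active = mean inhibition above about 95%, with at least 55% of replicates also reaching it, limit read from the data; inconclusive = meets just one of the two conditions; inactive = meets neither condition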;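 also: plate controls were neutral control median for no effect and positive control median for full effect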
3T3 cytotox: cytotoxicity in mouse NIH/3T3 fibroblasts, confirmation, cytotoxicity control for T. cruzi proliferation inhibitor project, cell-based, cherry-pick, single point; shares compounds with T cruzi growth-1; NIH/3T3 viability, CellTiter-Glo ATP luminescence, 90 h; 5,600 tested, 14% active; cytotoxicity (signal decrease), % at 8.35 µM;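 active = mean signal decrease across replicates above about 35% based on untreated-well scatter, with enough replicates individually passing, limit read from the data; inconclusive = no rule stated though some were filed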;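 also: 0% = median of neutral control wells and 100% = median of positive control wells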
NIH3T3 tox 2: NIH/3T3 fibroblast cytotoxicity, confirmation, cytotoxicity control, cell-based, cherry-pick, single point, set 2; shares compounds with T cruzi growth-1; NIH/3T3 viability, CellTiter-Glo ATP luminescence, 90 h; inhibition, % at 24.9 µM; 5,600 tested, 56% active; AID 651744, 2012;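 active = mean loss of cell viability signal at or above a set limit, and enough replicates individually reaching it; inconclusive = meets only the mean limit or only the replicate share; inactive = meets neither condition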;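 also: 0% = median of neutral control wells and 100% = median of positive control wells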
An asterisk follows results filed as active; ? = inconclusive; · = no result shown.

SMILES	GASC1 inh	IDH1 mut inh	T cruzi growth-1	Pf Dd2 growth	T cruzi growth-2	T cruzi growth-3	3T3 cytotox	NIH3T3 tox 2
C[C@H]1CN([C@@H](C)CO)S(=O)(=O)c2ccc(-c3ccncc3)cc2O[C@H]1CN(C)C(=O)c1ccc2c(c1)OCO2	-1.8	-1.1	102.3*	-50.8	102.8*	89.4	24.4	43.7*
O=C(O)CCCCCCC(=O)N/N=C/c1ccc2ccccc2n1	·	0.5	·	·	·	·	·	·
Cc1cc(C)nc(N(C#N)C(C(=O)c2ccccc2)c2ccccc2)n1 (stereo unspecified)	·	-0.6	·	·	·	·	·	·
CNC[C@H]1Oc2cc(C#Cc3cccc(F)c3)ccc2S(=O)(=O)N([C@@H](C)CO)C[C@@H]1C	-4.6	-0.4	85.5	-49.3	·	·	·	·
CC(C)(C)c1cc(C(F)(F)F)c(C#N)c(SCC(=O)Nc2cccc(F)c2)n1	·	0.5	·	·	·	·	·	·
COc1ccccc1CN1C[C@@H]2N[C@H](C1)C2c1ccc(-c2cccc(C#N)c2)cc1 (stereo partly specified)	-1.1	·	·	-23.8	·	·	·	·
Cc1ccc2nc(SCc3nc4ccccc4n3C)[nH]c2c1	·	-0.4	·	·	·	·	·	·
CN(C)C(=O)c1ccc(-c2ccc(C3[C@@H]4CN(Cc5cccnc5)C[C@H]3N4)cc2)cc1 (stereo partly specified)	1.1	·	·	-16.3	·	·	·	·
C=CCNC(=O)[C@H]1[C@@H]2C(=O)O[C@@H](c3ccccc3)[C@@H](c3ccccc3)N2[C@@H](c2ccc(O)cc2)[C@]12C(=O)Nc1ccccc12	·	-0.2	·	·	·	·	·	·
COc1ccc(C)cc1NC(=O)C(C)NS(=O)(=O)c1ccc(C)cc1 (stereo unspecified)	·	0.0	·	·	·	·	·	·
O=C(N/N=C/c1ccc(-c2cccc(Cl)c2)o1)c1ccccc1O	·	-0.1	·	·	·	·	·	·
Cc1ccc(S(=O)(=O)Nc2ccc3c(c2)C(=O)N([C@H](C)CO)C[C@@H](C)[C@@H](CN(C)CC2CCCCC2)OCCCC[C@@H](C)O3)cc1	-0.5	0.2	?	-64.6	99.6*	101.0*	46.5*	104.0*
COc1ccccc1-c1ccc([C@H]2[C@@H](CO)N(C(=O)C3CC3)[C@H]2C#N)cc1	3.9	0.0	102.6*	38.3	41.2	20.5	-0.3	-1.6
C[C@@H]1CCCCO[C@@H](CN(C)Cc2ccc3c(c2)OCO3)[C@H](C)CN([C@@H](C)CO)C(=O)c2cc(NS(=O)(=O)c3ccc(Cl)cc3)ccc2O1	0.3	·	33.9	1.4	·	·	·	·
C[C@@H]1CN([C@H](C)CO)C(=O)c2cc(C#Cc3cccc(F)c3)cnc2O[C@H]1CN(C)C(=O)C1CCCCC1	-0.8	0.0	100.9*	-70.8	109.9*	83.9	-2.3	103.3*
COc1ccccc1C#Cc1ccc2c(c1)O[C@H](CN(C)Cc1ccncc1)[C@@H](C)CN([C@H](C)CO)S2(=O)=O	12.8	-0.2	122.7*	-59.6	96.7*	101.7*	10.7	71.0*
O=C(CCCCCCC(=O)Nc1ccccc1O)N/N=C/c1ccccc1	·	0.0	·	·	·	·	·	·
COCC(=O)N1CC[C@H]2[C@H](CO)Nc3ccc(-c4ccc(C#N)cc4)cc3[C@H]21	-3.7	·	73.8	-22.0	·	·	·	·
O=C(C[C@H]1CC[C@@H]2[C@H](COC[C@H](O)CN2C(=O)Nc2ccc(Cl)cc2)O1)NCCc1ccncc1	0.4	·	109.3*	10.0	91.3	83.4	10.4	25.4
CCCC#Cc1ccc2c(c1)O[C@H](CN(C)C(=O)c1ccccc1)[C@@H](C)CN([C@@H](C)CO)S2(=O)=O	0.2	-0.4	111.6*	-40.6	103.6*	60.2	20.6	35.2*
O=C(COc1ccc(S(=O)(=O)N2CCCC2)cc1Cl)Nc1ccc2c(c1)OCCO2	·	0.1	·	·	·	·	·	·
C[C@@H]1CN([C@H](C)CO)C(=O)CCCn2nncc2CO[C@H]1CN(C)Cc1ccc(-c2ccccc2)cc1	0.9	·	-52.9	-21.5	·	·	·	·
O=C(C[C@H]1C[C@@H]2c3cc(NC(=O)c4ccc5c(c4)OCO5)ccc3O[C@@H]2[C@@H](CO)O1)NCc1cc(F)ccc1F	0.9	-0.7	52.3	-17.4	·	·	·	·
COc1cccc2c1oc(=O)c1c(NC(C)=O)nc(-c3cccs3)nc12	·	-1.4	·	·	·	·	·	·
N#C[C@@H]1[C@H](c2ccc(C#CC3CCCC3)cc2)[C@@H](CO)N1S(=O)(=O)c1ccccc1	-0.6	·	97.5*	-16.3	96.3*	106.9*	13.4	107.7*
O=C(c1cc(C2CC2)[nH]n1)n1ccnc1	·	0.7	·	·	·	·	·	·
C[C@H](CO)N1C[C@H](C)[C@@H](CN(C)C(=O)Nc2cccc(F)c2)OCc2cn(nn2)CCCC1=O	0.4	·	?	4.7	108.7*	16.8	30.9	14.9
C[C@H](CO)N1C[C@H](C)[C@@H](CN(C)Cc2ccc(C(=O)Nc3ccccc3N)cc2)Oc2c(NC(=O)c3nc4ccccc4s3)cccc2C1=O	-1.6	·	106.5*	-89.2*	108.4*	84.7	-31.1	11.3
Cn1cnc(S(=O)(=O)N2CCCCN3[C@H](CO)[C@@H](c4ccc(-c5ccc(F)cc5)cc4)[C@H]3C2)c1	0.1	·	-22.7	40.2	·	·	·	·
COc1cccc(-c2ccc([C@H]3[C@@H](CO)N4CCCCN(C(=O)NC(C)C)C[C@@H]34)cc2)c1	-1.7	·	104.8*	24.7	101.0*	41.1	11.1	3.4
